Reference: ChEMBL document CHEMBL1130202, “Biologically active heteroarotinoids exhibiting anticancer activity and decreased toxicity” (J Med Chem, 1997)

System: CC-B
Experiment: Relative transcriptional activation activity relative to t-RA
Type: functional, Homo sapiens
Outline: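 CC-B reporter cells (CC-1 cervical line carrying a CAT gene under a RARE with a tk promoter) were seeded at 4×10^5 cells/well in MEM with nonessential amino acids, pyruvate and 10% FBS, the serum lots having negligible t-RA by HPLC. Triplicate cultures were screened at 10^-6 M with 0.1% DMSO final. After 48 h, CAT activity ([3H]acetyl-CoA) per mg protein was taken as treated/control and expressed relative to t-RA. Average of three experiments.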

Structure (SMILES) | Relative activity
CCOC(=O)c1ccc(/C=C(\C)c2ccc3c(c2)CC[C@@H](CC)[S+]3[O-])cc1 (stereo partly specified) | 35.8
CCOC(=O)c1ccc(OC(=O)c2ccc3c(c2)C(C)(C)CCN3C)cc1 | 54
CCOC(=O)c1ccc(OC(=O)c2ccc3c(c2)C(C)(C)CCO3)cc1 | 40
CCOC(=O)c1ccc(/C=C(\C)c2ccc3c(c2)C(C)(C)CCO3)cc1 | 35.7
COC(=O)c1ccc(C(=O)Oc2c(C)cc3c(c2C)C(C)(C)CC(=O)O3)cc1 | 29
C/C(=C\c1ccc(C(=O)O)cc1)c1ccc2c(c1)C(C)(C)CS2 | 56
CC1(C)CCOc2ccc(C(=O)Oc3ccc(/C=N\N=C(/N)S)cc3)cc21 | 33
CC(/C=C/C=C(\C)c1ccc2c(c1)C(C)(C)CS2)=C\C(=O)O | 50
CCCCCCCCC1CCc2cc(/C(C)=C/c3ccc(C(=O)OCC)cc3)ccc2S1 (stereo unspecified) | 43
C/C(=C\c1ccc(C(=O)O)cc1)c1ccc2c(c1)C(C)(C)CO2 | 46
CCOC(=O)c1ccc(/C=C(\C)c2ccc3c(c2)C(C)(C)CCS3)cc1 | 51
